Results on 16 compounds are retold here after PubChem BioAssay.

Experiment [1] is described as follows: Her2 expression decrease, cell viability multiplex – SKBR3 breast tumor cells, AlphaScreen, ATP viability, primary screen (AID 461;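 active = Her2 level under about 52% in both replicate screens, with viability over 70% of control, limit read from the data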;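 for Her2 level: lower value means less Her2 protein in the cells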;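 for viability: percent of carrier control wells set as 100% viability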). Particulars: SKBR3 Her2 protein level, 18-24 h, measured here: SKBR3 viability, ATP luminescence, at 10 µM. For orientation: In Alpha technology, singlet oxygen from a donor bead excites a nearby acceptor bead.
Experiment [2] addresses Receptor tyrosine-protein kinase erbB-2 (Homo sapiens) (UniProt P04626). Described as above. Particulars: 18-24 h, at 10 µM, stronger effect = lower value.
Experiment [3] in a line: reduced viability of SK-BR-3 breast cancer cells – cell-based, 24 h, human, pilot screen (AID 572;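 active = viability at or below 10% of carrier control in both of two separate runs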;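 note: compound exposure lasted between 18 and 24 h rather than exactly 24 h; 100% = carrier-treated control wells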). To be noted: SK-BR-3 viability, CellTiter-Glo luminescence, at 10 µM, stronger effect = lower value. For orientation: Cellular ATP, detected with luciferase, serves as a proxy for viable cell number.
Experiment [4] can be described thus: HUVEC growth inhibition – cell-based, human, primary screen (AID 575;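 active = viability at or below 30% in both replicate assays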;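 note: 100% = median of untreated cell wells with 0.1% DMSO on each plate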). Particulars: HUVEC proliferation, CellTiter-Glo luminescence, 72 h; at 10 µM; stronger effect = lower value. In a few lines:
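Material: primary human umbilical vein endothelial cells / Schedule: 72 h exposure, 37 °C, 5% CO2, 30 min RT equilibration / Signal: ATP-based CellTiter-Glo luminescent read / Read-out basis: percent of median DMSO-control luminescence / Control set: 32 DMSO-only cell-control wells (high), 32 MePR drug-control wells (low) per plate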

The nature of experiment [5]: H69AR cell proliferation blockers – human, duplicate replicates, primary screen (AID 580;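 active = viability at or under a set limit in both replicates, limit being median viability minus 3 SD, cut at about 48% in these data, passing the limit was not always enough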;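 note: 100% = mean luminescence of untreated wells and 0% = no signal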). Particulars: H69AR lung tumor cells viability, ATP luminescence, 72 h; at 10 µM; stronger effect = lower value.
Experiment [6] in a line: MRP1 drug-resistance reversers in H69AR cells – cell-based, doxorubicin co-treatment, pilot screen (AID 601). To be noted: CellTiter-Glo, 72 h, at 10 µM; for differential viability (reversal): stronger effect = higher value.
Experiment [7] in a line: yeast transport mutant growth inhibition pilot in 384-well plates, post-Golgi transport modulator project (AID 636; in the data active = inhibition above about 31%). To be noted: absorbance 615 nm, about 18 h, stronger effect = higher value.
Experiment [8] is described as follows: growth suppression of yeast trafficking mutant, preliminary HTS, modulators of trafficking downstream of Golgi apparatus project, 1536-format plate, OD 615 nm (AID 637; in the data active = inhibition above about 30%). To be noted: yeast transport mutant growth, absorbance 615 nm, 18 h; stronger effect = higher value.
Setting [9] is: H69AR cells + 2 uM doxorubicin, measured here: viability with 2 uM doxorubicin, stronger effect = lower value.
[10] abbreviates: H69AR cells, compound alone cytotoxicity.

Calls of active or inactive are those of the source.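 Rule for the calls, unless noted: active = viability loss from added drug above about 55%, and viability with drug at most 40%, in both replicates (limit read from the data, passing the limit was not always enough); inconclusive = both conditions met in only one replicate; inactive = neither replicate meets both conditions.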

Chain of Receptor tyrosine-protein kinase erbB-2 (Homo sapiens) (P04626 whole entry, looked up): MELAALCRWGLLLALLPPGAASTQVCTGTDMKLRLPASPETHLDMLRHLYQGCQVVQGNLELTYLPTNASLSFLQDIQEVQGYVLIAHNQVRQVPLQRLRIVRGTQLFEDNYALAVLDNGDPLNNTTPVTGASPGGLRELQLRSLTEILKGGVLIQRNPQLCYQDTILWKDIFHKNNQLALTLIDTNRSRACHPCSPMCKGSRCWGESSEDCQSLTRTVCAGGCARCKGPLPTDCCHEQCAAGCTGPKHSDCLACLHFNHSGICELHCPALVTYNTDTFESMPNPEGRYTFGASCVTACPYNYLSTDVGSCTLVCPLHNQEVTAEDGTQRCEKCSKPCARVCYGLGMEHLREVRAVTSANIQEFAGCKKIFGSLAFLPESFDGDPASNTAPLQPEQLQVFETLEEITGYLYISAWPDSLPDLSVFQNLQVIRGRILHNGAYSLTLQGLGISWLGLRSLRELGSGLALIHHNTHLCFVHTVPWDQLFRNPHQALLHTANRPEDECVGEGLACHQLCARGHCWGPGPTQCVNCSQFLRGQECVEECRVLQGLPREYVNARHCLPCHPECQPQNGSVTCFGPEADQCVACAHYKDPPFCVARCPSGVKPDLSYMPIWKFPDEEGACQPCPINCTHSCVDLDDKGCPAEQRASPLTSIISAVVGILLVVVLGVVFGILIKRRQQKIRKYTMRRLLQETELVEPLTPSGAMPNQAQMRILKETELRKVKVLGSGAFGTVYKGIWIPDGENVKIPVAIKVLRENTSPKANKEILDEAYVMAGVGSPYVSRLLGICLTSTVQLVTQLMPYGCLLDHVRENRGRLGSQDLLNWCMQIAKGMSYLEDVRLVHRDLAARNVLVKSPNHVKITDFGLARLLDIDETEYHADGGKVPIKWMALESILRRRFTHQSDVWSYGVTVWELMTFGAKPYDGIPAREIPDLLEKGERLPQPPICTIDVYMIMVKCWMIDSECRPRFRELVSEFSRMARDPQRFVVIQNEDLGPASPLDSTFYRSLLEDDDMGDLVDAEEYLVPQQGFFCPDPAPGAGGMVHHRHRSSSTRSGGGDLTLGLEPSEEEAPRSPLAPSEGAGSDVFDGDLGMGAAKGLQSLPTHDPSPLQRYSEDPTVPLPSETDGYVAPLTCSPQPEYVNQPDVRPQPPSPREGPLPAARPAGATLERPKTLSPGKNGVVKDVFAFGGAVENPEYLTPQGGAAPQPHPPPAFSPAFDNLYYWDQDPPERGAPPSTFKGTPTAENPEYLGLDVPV

As to `CCNS(=O)(=O)c1c(C)cc(N2CCCC2=O)cc1C`, the viability in experiment [1] is 95.5%; in experiment [3], 95.5% (inactive); in experiment [4], 112% (inactive); in experiment [5], 98.8% (inactive); in experiment [6] (setting [9]), 90.6%; in experiment [6] (setting [10]) it was 98.8%. The Her2 level in experiment [2] is 109% (inactive). The differential viability (reversal) in experiment [6] (H69AR cells + 2 uM doxorubicin) is 8.17% (inactive). Besides, the inhibition is -3.87% (inactive) in experiment [7] and -1.31% (inactive) in experiment [8].

On to `O=C(COc1ncnc2ccccc12)NCc1ccc2c(c1)OCO2`, for which the viability in experiment [1] is 100%; in experiment [3], 100% (inactive); in experiment [4], 92.8% (inactive); in experiment [5] it was 92.6% (inactive); in experiment [6] (setting [9]), 94.4%; in experiment [6] (setting [10]), 92.6%. Also, the Her2 level in experiment [2] was 96% (inactive). In addition, the differential viability (reversal) in experiment [6] (H69AR cells + 2 uM doxorubicin) is -1.82% (inactive). Besides, the inhibition in experiment [7] is -4.21% (inactive); in experiment [8], 4.92% (inactive).

Turning to `O=C(CCCn1c(=S)[nH]c2ccccc2c1=O)N1CCCCC1`, the viability in experiment [1] was 86%; in experiment [3], 86% (inactive); in experiment [4], 87.1% (inactive); in experiment [5] it was 96.8% (inactive); in experiment [6] (setting [9]), 90.2%; in experiment [6] (setting [10]), 96.8%. Moreover, in experiment [2], the Her2 level is 108% (inactive). Also, the differential viability (reversal) in experiment [6] (H69AR cells + 2 uM doxorubicin) was 6.58% (inactive). Besides, the inhibition in experiment [7] is -2.63% (inactive); in experiment [8], -8.1% (inactive).

On to `Cc1ccc(-c2noc(C3CCCN(C(=O)c4ccc(F)cc4F)C3)n2)cc1` (stereo not given), for which the viability in experiment [1] was 99%; in experiment [3] it was 99% (inactive); in experiment [4] it was 87.4% (inactive); in experiment [5], 90% (inactive); in experiment [6] (setting [9]) it was 88.1%; in experiment [6] (setting [10]), 90%. Also, in experiment [2], the Her2 level is 94% (inactive). For the same compound, the differential viability (reversal) in experiment [6] (H69AR cells + 2 uM doxorubicin) was 1.88% (inactive). In addition, the figures for the inhibition in experiment [7] and in experiment [8] were -2.16% (inactive) and -9% (inactive), respectively.

Take `Cc1csc(NC(=O)CCCSc2nc3ccccc3s2)n1`: the viability is 100% in experiment [1]; 100% (inactive) in experiment [3]; 62.9% (inactive) in experiment [4]; 96% (inactive) in experiment [5]; 95.9% in experiment [6] (setting [9]); 96% in experiment [6] (setting [10]). Moreover, the Her2 level in experiment [2] is 71% (inactive). Further, the differential viability (reversal) in experiment [6] (H69AR cells + 2 uM doxorubicin) is 0.115% (inactive). In addition, the inhibition was -5.87% (inactive) in experiment [7] and 5.57% (inactive) in experiment [8].

For the compound `COC(=O)c1ccc(NC(=O)CN2CCN(c3ccc(Cl)cc3)CC2)cc1`, the viability in experiment [1] was 96.5%; in experiment [3] it was 96.5% (inactive); in experiment [4], 104% (inactive); in experiment [5] it was 96.1% (inactive); in experiment [6] (setting [9]), 96.6%; in experiment [6] (setting [10]), 96.1%. In addition, the Her2 level in experiment [2] is 100% (inactive). For the same compound, the differential viability (reversal) in experiment [6] (H69AR cells + 2 uM doxorubicin) is -0.5% (inactive). In addition, the values for the inhibition in experiment [7] and in experiment [8] were 0.13% (inactive) and 12.9% (inactive), respectively.

As to `CSc1ccccc1N=CC1=C(O)CC(C)(C)CC1=O`, the viability was 118% in experiment [1]; 118% (inactive) in experiment [3]; 67.1% (inactive) in experiment [4]; 89.2% (inactive) in experiment [5]; 90.1% in experiment [6] (setting [9]); 89.2% in experiment [6] (setting [10]). Besides, the Her2 level in experiment [2] is 96% (inactive). Besides, in experiment [6] (H69AR cells + 2 uM doxorubicin), the differential viability (reversal) is -0.87% (inactive). The inhibition in experiment [7] was -4.94% (inactive); in experiment [8], -3.28% (inactive).

On to `COc1ccc(CC(NC(C)=O)C(=O)N2CCN(C(=O)N(C(C)C)C(C)C)CC2)cc1` (stereo not given), for which the viability is 90.5% in experiment [1]; 90.5% (inactive) in experiment [3]; 94.5% (inactive) in experiment [4]; 94.2% (inactive) in experiment [5]; 88.3% in experiment [6] (setting [9]); 94.2% in experiment [6] (setting [10]). Moreover, in experiment [2], the Her2 level is 110% (inactive). In experiment [6] (H69AR cells + 2 uM doxorubicin), the differential viability (reversal) was 5.88% (inactive). The inhibition is -5.13% (inactive) in experiment [7] and -12.8% (inactive) in experiment [8].

In the case of `CC1(C)CC(CCNC(=O)c2ccco2)CC(C)(C)N1`, the viability was 106% in experiment [1]; 106% (inactive) in experiment [3]; 84.2% (inactive) in experiment [4]; 98.8% (inactive) in experiment [5]; 95.8% in experiment [6] (setting [9]); 98.8% in experiment [6] (setting [10]). The Her2 level in experiment [2] was 92% (inactive). The differential viability (reversal) in experiment [6] (H69AR cells + 2 uM doxorubicin) was 2.95% (inactive). For the same compound, the inhibition in experiment [7] is -3.73% (inactive); in experiment [8], -4.76% (inactive).

For the compound `O=S1(=O)CCC(NS(=O)(=O)/C=C/c2ccccc2)C1` (stereo not given), the viability in experiment [1] is 110%; in experiment [3], 110% (inactive); in experiment [4], 93.4% (inactive); in experiment [5], 99.2% (inactive); in experiment [6] (setting [9]), 90.1%; in experiment [6] (setting [10]), 99.2%. Also, the Her2 level in experiment [2] is 104% (inactive). For the same compound, the differential viability (reversal) in experiment [6] (H69AR cells + 2 uM doxorubicin) was 9.1% (inactive). The inhibition was -6.22% (inactive) in experiment [7] and -3.11% (inactive) in experiment [8].

Take `COc1cc(CC(=O)NCc2ccc3c(c2)OCO3)cc(OC)c1OC`: the viability in experiment [1] is 99%; in experiment [3], 99% (inactive); in experiment [4] it was 85.9% (inactive); in experiment [5], 95.8% (inactive); in experiment [6] (setting [9]) it was 86.2%; in experiment [6] (setting [10]), 95.8%. Besides, the Her2 level in experiment [2] is 78.5% (inactive). Further, the differential viability (reversal) in experiment [6] (H69AR cells + 2 uM doxorubicin) is 9.63% (inactive). For the same compound, the inhibition was -1.84% (inactive) in experiment [7] and 3.45% (inactive) in experiment [8].

In the case of `CCOC(=O)c1cccc(NC(=O)CS(=O)(=O)Cc2nc(-c3cccc(OC)c3)oc2C)c1`, the viability in experiment [1] was 99.5%; in experiment [3] it was 99.5% (inactive); in experiment [4], 95.2% (inactive); in experiment [5] it was 85.3% (inactive); in experiment [6] (setting [9]), 92.8%; in experiment [6] (setting [10]), 85.3%. Moreover, the Her2 level in experiment [2] is 79% (inactive). Besides, the differential viability (reversal) in experiment [6] (H69AR cells + 2 uM doxorubicin) was -7.47% (inactive). Besides, the inhibition is -7.87% (inactive) in experiment [7] and -6.61% (inactive) in experiment [8].

Regarding `O=C(Cn1nnc(-c2cccc(C(F)(F)F)c2)n1)NC(=O)NCc1ccco1`, the viability is 89% in experiment [1]; 89% (inactive) in experiment [3]; 98.3% (inactive) in experiment [4]; 74.1% (inactive) in experiment [5]; 77.5% in experiment [6] (setting [9]); 74.1% in experiment [6] (setting [10]). For the same compound, in experiment [2], the Her2 level is 102% (inactive). In experiment [6] (H69AR cells + 2 uM doxorubicin), the differential viability (reversal) is -3.41% (inactive). In addition, the figures for the inhibition in experiment [7] and in experiment [8] were -1.05% (inactive) and -1.82% (inactive), respectively.

Consider `CCN1CCN(C(=O)c2ccc3c(=O)n(C4CCCC4)c(=S)[nH]c3c2)CC1`, for which the viability is 85.5% in experiment [1]; 85.5% (inactive) in experiment [3]; 82.9% (inactive) in experiment [4]; 84.7% (inactive) in experiment [5]; 74.8% in experiment [6] (setting [9]); 84.7% in experiment [6] (setting [10]). In addition, the Her2 level in experiment [2] is 108% (inactive). The differential viability (reversal) in experiment [6] (H69AR cells + 2 uM doxorubicin) was 9.82% (inactive). For the same compound, the inhibition in experiment [7] was 7.37% (inactive); in experiment [8] it was 19.5% (inactive).

Take `NC(=O)c1c(NC(=O)CSc2nnc(-c3ccco3)n2-c2ccccc2)sc2c1CCC2`: the viability in experiment [1] was 76%; in experiment [3], 76% (inactive); in experiment [4], 56.5% (inactive); in experiment [5], 28.9% (active); in experiment [6] (setting [9]), 66.8%; in experiment [6] (setting [10]), 28.9%. In addition, in experiment [2], the Her2 level is 68% (inactive). Besides, the differential viability (reversal) in experiment [6] (H69AR cells + 2 uM doxorubicin) was -37.9% (inactive). In addition, the inhibition in experiment [7] is -4% (inactive); in experiment [8], 35.7% (active).

As to `CCC(Sc1ccc(C(=O)O)cc1)C(=O)O` (stereo not given), the viability in experiment [1] is 86.5%; in experiment [3] it was 86.5% (inactive); in experiment [4], 95.2% (inactive); in experiment [5], 93.9% (inactive); in experiment [6] (setting [9]), 90.2%; in experiment [6] (setting [10]), 93.9%. In experiment [2], the Her2 level is 96% (inactive). Besides, the differential viability (reversal) in experiment [6] (H69AR cells + 2 uM doxorubicin) was 3.74% (inactive). Besides, the inhibition in experiment [7] is -1.97% (inactive); in experiment [8], -10% (inactive).

One may read the viability as a read-out of living cells in per cent, often relative to untreated cells. The term inhibition denotes the relative decrease from the control value, in per cent.
